How the values were obtained:
Format in all cases: functional
UO-31 [1] = assay: Growth inhibition of human UO-31 cells assessed as cell growth at 0.01 uM incubated for 48 hrs by sulforhodamine B assay relative to control; conditions: read-out: Activity
NCI-H23 = assay: Growth inhibition of human NCI-H23 cells assessed as cell growth at 100 uM incubated for 48 hrs by sulforhodamine B assay relative to control; conditions: read-out: Activity
MDA-MB-435 [2] = assay: Growth inhibition of human MDA-MB-435 cells assessed as cell growth at 0.1 uM incubated for 48 hrs by sulforhodamine B assay relative to control; conditions: read-out: Activity
IGROV-1 = assay: Growth inhibition of human IGROV-1 cells assessed as cell growth at 0.01 uM incubated for 48 hrs by sulforhodamine B assay relative to control; conditions: read-out: Activity
U-251 = assay: Growth inhibition of human U-251 cells assessed as cell growth at 0.1 uM incubated for 48 hrs by sulforhodamine B assay relative to control; conditions: read-out: Activity
HOP-62 = assay: Growth inhibition of human HOP-62 cells assessed as cell growth at 1 uM incubated for 48 hrs by sulforhodamine B assay relative to control; conditions: read-out: Activity
KM12 = assay: Growth inhibition of human KM12 cells assessed as cell growth at 0.01 uM incubated for 48 hrs by sulforhodamine B assay relative to control; conditions: read-out: Activity
NCI-H226 = assay: Growth inhibition of human NCI-H226 cells assessed as cell growth at 0.01 uM incubated for 48 hrs by sulforhodamine B assay relative to control; conditions: read-out: Activity
RPMI-8226 = assay: Growth inhibition of human RPMI-8226 cells assessed as cell growth at 1 uM incubated for 48 hrs by sulforhodamine B assay relative to control; conditions: read-out: Activity
SNB-75 [3] = assay: Growth inhibition of human SNB-75 cells incubated for 48 hrs by sulforhodamine B assay
In short: (§1)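 NCI DTP 60-line human tumour panel. Dose-response curves were run only for ligands active in the initial 10 µM screen. GI50 (concentration giving 50% of maximal inhibition of proliferation) and TGI (concentration giving total growth inhibition) were derived from these curves.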

MDA-MB-468 = assay: Growth inhibition of human MDA-MB-468 cells assessed as cell growth at 1 uM incubated for 48 hrs by sulforhodamine B assay relative to control; conditions: read-out: Activity
786-0 = assay: Growth inhibition of human 786-0 cells assessed as cell growth at 0.1 uM incubated for 48 hrs by sulforhodamine B assay relative to control; conditions: read-out: Activity
In short: (§2)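 NCI Developmental Therapeutics Program NCI60 panel. Compounds that were active in the 10 µM one-dose screen went on to dose–response testing. Growth at each concentration is expressed relative to untreated control (100%). GI50 (concentration giving 50% of maximal inhibition of proliferation) and TGI (concentration giving total growth inhibition) were derived from the curves.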

COLO 205 = assay: Growth inhibition of human COLO 205 cells assessed as cell growth at 100 uM incubated for 48 hrs by sulforhodamine B assay relative to control; conditions: read-out: Activity; in short: as §2
SF-268 [4] = assay: Growth inhibition of human SF-268 cells assessed as cell growth at 0.01 uM incubated for 48 hrs by sulforhodamine B assay relative to control; conditions: read-out: Activity
NCI-H522 [5] = assay: Growth inhibition of human NCI-H522 cells assessed as cell growth at 1 uM incubated for 48 hrs by sulforhodamine B assay relative to control; conditions: read-out: Activity
RXF 393 = assay: Growth inhibition of human RXF 393 cells assessed as cell growth at 100 uM incubated for 48 hrs by sulforhodamine B assay relative to control; conditions: read-out: Activity
UO-31 [6] = assay: Growth inhibition of human UO-31 cells assessed as cell growth at 1 uM incubated for 48 hrs by sulforhodamine B assay relative to control; conditions: read-out: Activity
SNB-75 [7] = assay: Growth inhibition of human SNB-75 cells assessed as cell growth at 100 uM incubated for 48 hrs by sulforhodamine B assay relative to control; conditions: read-out: Activity
TK-10 = assay: Growth inhibition of human TK-10 cells assessed as cell growth at 0.1 uM incubated for 48 hrs by sulforhodamine B assay relative to control; conditions: read-out: Activity
SN12C [8] = assay: Growth inhibition of human SN12C cells assessed as cell growth at 0.01 uM incubated for 48 hrs by sulforhodamine B assay relative to control; conditions: read-out: Activity
BT-549 = assay: Growth inhibition of human BT-549 cells assessed as cell growth at 100 uM incubated for 48 hrs by sulforhodamine B assay relative to control; conditions: read-out: Activity
HCT-15 = assay: Growth inhibition of human HCT-15 cells assessed as cell growth at 1 uM incubated for 48 hrs by sulforhodamine B assay relative to control; conditions: read-out: Activity
SF-539 = assay: Growth inhibition of human SF-539 cells assessed as cell growth at 1 uM incubated for 48 hrs by sulforhodamine B assay relative to control; conditions: read-out: Activity
HCT-116 = assay: Growth inhibition of human HCT-116 cells incubated for 48 hrs by sulforhodamine B assay
In short: (§3)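 NCI60 panel at the NCI Developmental Therapeutics Program. Only compounds active in the 10 µM screen went to dose-response testing. GI50, the concentration giving 50% of maximal inhibition of proliferation, and TGI, the concentration giving total growth inhibition, were derived from the dose-response curves.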

SR = assay: Growth inhibition of human SR cells incubated for 48 hrs by sulforhodamine B assay; in short: as §1
SF-268 [9] = assay: Growth inhibition of human SF-268 cells assessed as cell growth at 0.1 uM incubated for 48 hrs by sulforhodamine B assay relative to control; conditions: read-out: Activity
MDA-MB-435 [10] = assay: Growth inhibition of human MDA-MB-435 cells assessed as cell growth at 1 uM incubated for 48 hrs by sulforhodamine B assay relative to control; conditions: read-out: Activity
K562 = assay: Growth inhibition of human K562 cells incubated for 48 hrs by sulforhodamine B assay; in short: as §3
OVCAR-3 = assay: Growth inhibition of human OVCAR-3 cells incubated for 48 hrs by sulforhodamine B assay; conditions: for CC50: read-out: LC50 (the source's name); in short: as §1
SW-620 = assay: Growth inhibition of human SW-620 cells incubated for 48 hrs by sulforhodamine B assay; in short: as §1
NCI-H522 [11] = assay: Growth inhibition of human NCI-H522 cells incubated for 48 hrs by sulforhodamine B assay; in short: as §3
NCI/ADR-RES = assay: Growth inhibition of human NCI/ADR-RES cells assessed as cell growth at 100 uM incubated for 48 hrs by sulforhodamine B assay relative to control; conditions: read-out: Activity
SK-MEL-5 = assay: Growth inhibition of human SK-MEL-5 cells assessed as cell growth at 0.1 uM incubated for 48 hrs by sulforhodamine B assay relative to control; conditions: read-out: Activity
UACC-62 = assay: Growth inhibition of human UACC-62 cells assessed as cell growth at 1 uM incubated for 48 hrs by sulforhodamine B assay relative to control; conditions: read-out: Activity
SN12C [12] = assay: Growth inhibition of human SN12C cells assessed as cell growth at 0.1 uM incubated for 48 hrs by sulforhodamine B assay relative to control; conditions: read-out: Activity

SMILES: Cc1cc(C)c(NC(=O)c2sc3nc4c(cc3c2N)CN(Cc2ccccc2)CC4)c(C)c1
- growth at 0.01 µM (UO-31 [1]): 91%
- growth at 100 µM (NCI-H23): 13%
- growth at 0.1 µM (MDA-MB-435 [2]): 96%
- growth at 0.01 µM (IGROV-1): 101%
- growth at 0.1 µM (U-251): 96%
- growth at 1 µM (HOP-62): 81%
- growth at 0.01 µM (KM12): 98%
- growth at 0.01 µM (NCI-H226): 92%
- growth at 1 µM (RPMI-8226): 87%
- GI50 (SNB-75 [3]): 2.35 µM
- LC50 (SNB-75 [3]): > 100 µM
- TGI (SNB-75 [3]): 11 µM
- growth at 1 µM (MDA-MB-468): 63%
- growth at 0.1 µM (786-0): 92%
- growth at 100 µM (COLO 205): -60%
- growth at 0.01 µM (SF-268 [4]): 98%
- growth at 1 µM (NCI-H522 [5]): 66%
- growth at 100 µM (RXF 393): -15%
- growth at 1 µM (UO-31 [6]): 77%
- growth at 100 µM (SNB-75 [7]): -9%
- growth at 0.1 µM (TK-10): 104%
- growth at 0.01 µM (SN12C [8]): 104%
- growth at 100 µM (BT-549): -9%
- growth at 1 µM (HCT-15): 68%
- growth at 1 µM (SF-539): 88%
- GI50 (HCT-116): 2.89 µM
- LC50 (concentration killing 50% of cells) (HCT-116): 67.2 µM
- TGI (HCT-116): 16 µM
- GI50 (SR): 1.83 µM
- LC50 (SR): > 100 µM
- TGI (SR): 10.7 µM
- growth at 0.1 µM (SF-268 [9]): 100%
- growth at 1 µM (MDA-MB-435 [10]): 20%
- GI50 (K562): 0.903 µM
- LC50 (concentration killing 50% of cells) (K562): > 100 µM
- TGI (K562): > 100 µM
- GI50 (OVCAR-3): 2.32 µM
- TGI (OVCAR-3): 12.6 µM
- CC50 (OVCAR-3): > 100 µM
- GI50 (SW-620): 2.6 µM
- LC50 (concentration killing 50% of cells) (SW-620): > 100 µM
- TGI (SW-620): 17.1 µM
- GI50 (NCI-H522 [11]): 1.6 µM
- LC50 (NCI-H522 [11]): > 100 µM
- TGI (NCI-H522 [11]): 6.83 µM
- growth at 100 µM (NCI/ADR-RES): -11%
- growth at 0.1 µM (SK-MEL-5): 93%
- growth at 1 µM (UACC-62): 69%
- growth at 0.1 µM (SN12C [12]): 101%

SMILES: COc1cccc(NC(=O)c2sc3nc4c(cc3c2N)CN(Cc2ccccc2)CC4)c1
- growth at 0.01 µM (UO-31 [1]): 92%
- growth at 100 µM (NCI-H23): -19%
- growth at 0.1 µM (MDA-MB-435 [2]): 91%
- growth at 0.01 µM (IGROV-1): 101%
- growth at 0.1 µM (U-251): 98%
- growth at 1 µM (HOP-62): 74%
- growth at 0.01 µM (KM12): 100%
- growth at 0.01 µM (NCI-H226): 93%
- growth at 1 µM (RPMI-8226): 84%
- GI50 (SNB-75 [3]): 1.73 µM
- LC50 (SNB-75 [3]): 33.7 µM
- TGI (SNB-75 [3]): 4.71 µM
- growth at 1 µM (MDA-MB-468): 64%
- growth at 0.1 µM (786-0): 93%
- growth at 100 µM (COLO 205): -16%
- growth at 0.01 µM (SF-268 [4]): 99%
- growth at 1 µM (NCI-H522 [5]): 74%
- growth at 100 µM (RXF 393): -49%
- growth at 1 µM (UO-31 [6]): 77%
- growth at 100 µM (SNB-75 [7]): -61%
- growth at 0.1 µM (TK-10): 104%
- growth at 0.01 µM (SN12C [8]): 95%
- growth at 100 µM (BT-549): -32%
- growth at 1 µM (HCT-15): 49%
- growth at 1 µM (SF-539): 79%
- GI50 (HCT-116): 1.74 µM
- LC50 (concentration killing 50% of cells) (HCT-116): > 100 µM
- TGI (HCT-116): > 100 µM
- GI50 (SR): 0.453 µM
- LC50 (SR): > 100 µM
- TGI (SR): 47.7 µM
- growth at 0.1 µM (SF-268 [9]): 100%
- growth at 1 µM (MDA-MB-435 [10]): 4%
- GI50 (K562): 0.53 µM
- LC50 (concentration killing 50% of cells) (K562): > 100 µM
- TGI (K562): > 100 µM
- GI50 (OVCAR-3): 7.53 µM
- TGI (OVCAR-3): 26.9 µM
- CC50 (OVCAR-3): 79.8 µM
- GI50 (SW-620): 1.85 µM
- LC50 (concentration killing 50% of cells) (SW-620): > 100 µM
- TGI (SW-620): 72.2 µM
- GI50 (NCI-H522 [11]): 15.1 µM
- LC50 (NCI-H522 [11]): > 100 µM
- TGI (NCI-H522 [11]): > 100 µM
- growth at 100 µM (NCI/ADR-RES): -26%
- growth at 0.1 µM (SK-MEL-5): 90%
- growth at 1 µM (UACC-62): 58%
- growth at 0.1 µM (SN12C [12]): 93%

— ChEMBL document CHEMBL4715736, “Identification of anticancer agents based on the thieno[2,3-b]pyridine and 1H-pyrazole molecular scaffolds” (2016)
